Source: PubChem BioAssay AID561 (The Scripps Research Institute Molecular Screening Center, 2006)
In all, about 65,000 compounds went through this assay and about 280 (0.43%) were called active. The entries come from a sample that favours actives as a whole. Unmarked numbers belong to inactive results.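 The calls were made as follows: active = inhibition above the mean of all tested compounds plus 3 SD (cut at about 52% in these data); inactive = the rest.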

Biological target: Nuclear receptor ROR-alpha (Homo sapiens) (UniProt P35398)
Sequence (P35398 whole entry, looked up): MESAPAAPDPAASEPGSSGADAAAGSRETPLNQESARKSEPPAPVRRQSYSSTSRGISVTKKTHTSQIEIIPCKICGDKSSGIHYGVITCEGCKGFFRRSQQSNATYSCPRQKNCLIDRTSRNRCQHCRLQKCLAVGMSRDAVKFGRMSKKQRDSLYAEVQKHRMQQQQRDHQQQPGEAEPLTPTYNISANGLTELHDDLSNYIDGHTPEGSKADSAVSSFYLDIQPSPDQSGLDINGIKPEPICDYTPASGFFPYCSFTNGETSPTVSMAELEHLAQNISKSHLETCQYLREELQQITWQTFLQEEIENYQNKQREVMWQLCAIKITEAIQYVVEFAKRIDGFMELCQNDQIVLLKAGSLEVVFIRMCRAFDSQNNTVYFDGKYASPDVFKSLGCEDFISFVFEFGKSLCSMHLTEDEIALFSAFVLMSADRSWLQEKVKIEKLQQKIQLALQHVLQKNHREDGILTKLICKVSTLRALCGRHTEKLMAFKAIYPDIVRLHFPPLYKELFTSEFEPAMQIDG
Assay: suppression of basal RORA-driven reporter transcription – cell-based, luminescence, primary screen (AID 561)
Details: CHO-K1 Gal4-RORA LBD luciferase reporter, at 10 µM, stronger effect = higher value
Method in brief: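 System: transiently transfected CHO-K1 cells, Gal4-DBD/human RORA-LBD fusion plus 5xGal4-luciferase reporter. Doses: one dose of 10 µM final. Timing: 20 h compound treatment, 37 °C. Measured by: luminescence. Evaluation: % inhibition of basal luciferase versus +RORA/-RORA DMSO controls. Benchmarks: mock-transfected cells as 100%, +RORA DMSO cells as 0%. Replicates: single test per compound.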

| Compound | inhibition |
| --- | --- |
| Cc1ccc(S(=O)(=O)Nc2ccc3ncccc3c2)cc1 | 56.7% (active) |
| CNC(=O)CSc1nnnn1-c1ccc(C)cc1C | 14% |
| COc1ccc(C(=O)Nc2nncs2)c(OC)c1 | -62.9% |
| COc1ccccc1CNC(=O)C1CCCN(S(=O)(=O)c2cccc3cccnc23)C1 (centres undefined) | 5.2% |
| Cc1cccc(OCc2nnc(SCc3nc4cc(C(F)(F)F)ccc4c(=O)[nH]3)o2)c1 | 16.5% |
| Cc1ccsc1C(=O)OCC(=O)c1cc(C)n(CC2CCCO2)c1C (centres undefined) | 85.1% (active) |
| Cc1nc2nc(COc3ccccc3)[nH]n2c(=O)c1C | -0.2% |
| COc1cc(OC)c(C(=O)Nc2ccc(N(C)C)cc2)cc1OC | -58.1% |
| O=C(C1CCC1)N1CCc2cc(S(=O)(=O)NCc3cccnc3)ccc21 | -16.5% |
| O=C(NCc1ccccn1)c1c(O)c2c([nH]c1=O)CCCC2 | 9.5% |
| COc1ccc(OC)c(NC(=O)Cn2c(=O)oc3ccccc32)c1 | -7.4% |
| COCCCNC(=O)C1CC(=O)N(c2ccc(C)cc2)C1 (centres undefined) | -6.1% |
| Cc1ccc(Oc2nc3ccccc3n3c(C)nnc23)cc1 | -9.5% |
| COc1ccc(-c2noc(-c3cccc(OC)c3OC)n2)cc1OC | -89.8% |
| O=C(c1cc(-c2cccs2)on1)N1CCCCC1 | -63.4% |
| OC(COc1ccc2ccccc2c1)CN1CCOCC1 (centres undefined) | -16.8% |
| O=C(CNC(=O)c1ccco1)OCC(=O)c1ccccc1 | 10.7% |
| COc1ccc(OC)c(Nc2nc(-c3ccc(O)c(O)c3)cs2)c1 | 74.4% (active) |
| CC(=O)Nc1ccc(-c2nn3c(C)nnc3s2)cc1C | 10.7% |
| COc1ccccc1C(=O)C(O)c1ccccc1OC (centres undefined) | -19.7% |
| CC(C)OCCCNc1ncnc2c1[nH]c1ccc(F)cc12 | 75.5% (active) |
| CC(=O)NC(Cc1ccc(F)cc1)C(=O)O (centres undefined) | 4.4% |
| Cn1c(=O)c(C(=O)Nc2ncccn2)c(O)c2ccccc21 | -61% |
| O=c1c2cc3c(=O)n(CC4CCCO4)c(=O)c3cc2c(=O)n1CC1CCCO1 (centres undefined) | 5.9% |
| CCC1(C)Cc2c(sc3nc4n(c(=O)c23)CCCS4)CO1 (centres undefined) | -15.7% |

| Compound | inhibition |
| --- | --- |
| CCc1c(C)sc(NC(=O)c2ccc(Br)o2)c1C(=O)OC | 3.7% |
| COc1cccc(C2/C(=C(/O)c3ccncc3)C(=O)C(=O)N2CCCN(C)C)c1 (centres undefined) | 17% |
| CCS(=O)(=O)n1nc(-c2ccc(OC)cc2)nc1SC | -52.4% |
| CCN1C(=O)/C(=C2\SC(N3CCCCC3)=NC2=O)c2ccccc21 | -84.9% |
| COc1ccc(-c2nn(-c3ccccc3)cc2C(=O)Nc2nc(CC(C)=O)ns2)cc1 | -0.5% |
| COc1ccc(-c2nc(-c3ccccc3)no2)c(OC)c1 | 78.4% (active) |
| CCOC(=O)c1ccc(NC(=O)Cn2nnc(-c3ccc(C)cc3)n2)cc1 | -41.7% |
| CN(C)c1cc(N)c2ccccc2n1 (tested in a mixture with another compound) | -3.2% |
| Cc1ccc(NC(=O)NCC(c2cccnc2)N2CCOCC2)cc1 (centres undefined) | 20.8% |
| CC(C)OC(=O)C(C#N)c1nc2ccccc2nc1N1CCN(Cc2ccccc2)CC1 (centres undefined) | -19.7% |
| C(=C\c1ccccc1)/CSc1nnc(-c2cccnc2)n1Cc1ccco1 | -2.8% |
| O=c1c2ccccc2oc2nc(C3CCCCC3)n(Cc3ccco3)c(=O)c12 | 2.7% |
| COc1ccccc1NC(=O)c1ccc(C)s1 | -48.9% |
| CC1CCC(NC(=O)c2ccc(N3CCCC3=O)cc2)CC1 (centres undefined) | -61.7% |
| COc1ccc(C(=O)Nc2ccc3c(c2)OCO3)cc1OC | -69.8% |
| COC(=O)c1ccc(NC(=O)c2ccco2)cc1 | -77.4% |
| O=C(Nc1cccc(-c2nnc(-c3ccccc3)o2)c1)C1CCCO1 (centres undefined) | -61.1% |
| O=c1[nH]c(-c2ccccc2)c(-c2ccccc2)[nH]1 | 23.5% |
| N#CC(=C1SC=CS1)c1nc(-c2ccccc2)cs1 | -59.7% |
| CC(C)C[C@H](NC(=O)Nc1cccc(C(F)(F)F)c1)C(=O)O | 11.1% |
| OC1CN=C2Sc3ccccc3N2C1 (centres undefined) | 10.5% |
| OCCCNC(c1ccccc1)c1ccc(O)cc1 (centres undefined) | 24.8% |
| CCOC(=O)C1=C(C)NC(C)=C(C(=O)OCC)C1C1=COCCO1 | 7.2% |
| CCOC(=O)Nc1ccccc1N1C(=O)c2ccccc2C1=O | -13% |
| Cc1ccccc1CSc1nnc(-c2cccnc2)n1N | 7.1% |

| Compound | inhibition |
| --- | --- |
| Cc1cccc(NC(=O)c2ccc3ccccc3n2)n1 | -83% |
| CCCOc1ccccc1C(=O)NCCCC(=O)O | 16.7% |
| CC(=O)Nc1ccc(S(=O)(=O)N2CCN(CCCOc3cc(C)ccc3C)CC2)cc1 | 13.3% |
| COc1ccc(-n2ncc3c(N4CCCc5ccccc54)ncnc32)cc1 | -50.2% |
| Cc1ccc(Cn2ccc(NC(=O)C3C4CCC(C4)C3C(=O)O)n2)cc1 (centres undefined) | -14.2% |
| COCCCN(C(=O)Cn1ncc2c(=O)oc3ccc(C)cc3c21)C(C)c1ccncc1 (centres undefined) | -5.6% |
| COc1ccc(C)c2sc(=NC(=O)c3ccc(C#N)cc3)n(C)c12 | -84.6% |
| O=C(NCc1ccc2c(c1)OCO2)c1ccc2c(c1)C(=O)N(CC1CCCO1)C2=O (centres undefined) | 4.9% |
| CC(=O)Nc1ccc(-c2cn3cccnc3n2)cc1 | -27% |
| Cc1ccc(C(c2nnnn2C(C)(C)C)N2CCc3ccccc3C2)cc1 (centres undefined) | -0.2% |
| COc1ccccc1C1/C(=C(/O)c2ccc(C)cc2)C(=O)C(=O)N1Cc1ccco1 (centres undefined) | -17.5% |
| C#CCNc1nc(C(C)C)nc2c1nnn2Cc1ccccc1F | -1.9% |
| O=C(CSc1nc2ccccc2[nH]1)c1cccs1 | -56.5% |
| CCOc1ccccc1NC(=O)CCN1CCN(S(=O)(=O)c2ccc(OC)cc2)CC1 | 0.6% |
| C=CCn1c(C(C)NC(=O)CC)nc2ccccc21 (centres undefined) | -12.3% |
| CCOc1cc(C(=S)N2CCOCC2)ccc1O | 8.5% |
| COc1ccc(C(=O)CSc2nnc(COc3ccccc3)n2Cc2ccco2)cc1 | -7.7% |
| COC(=O)c1sc(NC(=O)c2csc3c2CCCC3)nc1C | -33.7% |
| Cc1ccc(Cn2nnc3c(=O)n(CC(=O)N4CCCCC4)cnc32)cc1 | 19.7% |
| Cc1ccccc1OCC(=O)Nc1ccc(N2CCN(C(=O)C(C)C)CC2)c(Cl)c1 | 52% (active) |
| Cc1cc2nc(-c3ccc(NC(=O)c4cccnc4)cc3)oc2cc1C | -71.6% |
| NC(=O)CSC1=Nc2ccccc2C2=NC(CCC(=O)NCc3ccc(F)cc3)C(=O)N12 (centres undefined) | 17.5% |
| CC1(C)CC(CCC(=O)Nc2ccccc2Cl)C(=O)O1 (centres undefined) | 6.6% |
| COc1ccc(N2CCN(C(=O)CSc3nc4cc(OC)c(OC)cc4cc3C#N)CC2)cc1 | 8.5% |
| CCS(=O)(=O)N1CCCC(C(=O)NCc2ccc(C)cc2)C1 (centres undefined) | 5.2% |

| Compound | inhibition |
| --- | --- |
| O=C(Cn1c(-c2cncs2)nc2ccccc21)NC1CCCC1 | 19.7% |
| Clc1ccc(C2CC(c3cccs3)n3ncnc3N2)cc1Cl (centres undefined) | -4.7% |
| CCOc1ccc(S(=O)(=O)N(CC(=O)O)c2ccccc2)cc1 | 0% |
| O=C(NCCN1CCOCC1)c1ccc2c(c1)ncn2C1CCCC1 | -3.7% |
| CN(C)c1nc(N)nc(CSc2nnnn2-c2cccc3ccccc23)n1 | 53.2% (active) |
| CC(C)c1ccc(NC(=O)NC2CCCCC2)cc1 | -85.1% |
| CCn1c(=N)c(S(=O)(=O)c2ccc(F)cc2)cc2c(=O)n3ccccc3nc21 | 13.5% |
| Cc1ccc(CNC(=O)C2CCCN(S(C)(=O)=O)C2)cc1 (centres undefined) | -3.7% |
| CCOc1cc(C(=O)N2CCc3cc(OC)c(OC)cc3C2)ccc1OC(F)F | 57.3% (active) |
| O=C(Nc1ccc(Cl)cc1)c1ccsn1 | -59.5% |
| Cc1cc(C)nc(NC(=O)Nc2ccccc2C(F)(F)F)n1 | -29% |
| CCOC(=O)/C=c1\s/c(=C\c2ccccc2OC)c(=O)n1CC(=O)N1CCOCC1 | 3.7% |
| N#Cc1nc(Cc2ccccc2)oc1NCCc1ccccc1 | -54.1% |
| O=C(Cc1c(F)cccc1Cl)N1CCN(C(=O)c2ccco2)CC1 | 14.5% |
| O=C1C(C=NCC2CCCO2)=C(O)c2ccccc21 (centres undefined) | -48.7% |
| CC(C)(C)c1ccc(C(=O)CSc2ncn[nH]2)cc1 | -54.2% |
| CN(Cc1ccccc1)c1nc2c(c(=O)[nH]c(=O)n2C)n1CCSc1nc2ccccc2[nH]1 | -1.9% |
| Cc1ccc(Cc2nc(-c3cccc(C)c3)no2)cc1 | -51.5% |
| O=C(Nc1c(C(=O)N2CCCCC2)cnn1-c1ccccc1)c1ccco1 | -6.7% |
| CC[C@]1(O)CC2CN(CCc3c([nH]c4ccccc34)[C@@](C(=O)OC)(c3cc4c(cc3OC)N(C=O)[C@H]3[C@@](O)(C(=O)OC)[C@H](OC(C)=O)[C@]5(CC)C=CCN6CC[C@]43[C@@H]65)C2)C1 (some centres undefined) | 54% (active) |
| c1c2c(cc3sc(N4CCCCC4)nc13)OCCO2 | 75.4% (active) |
| CC(=O)Nc1cccc(-c2cnc3ccccc3n2)c1 | -72.9% |
| CCOc1cccc(-c2nn3c(-c4ccccn4)nnc3s2)c1 | -0.6% |
| Cn1nnc2cc(C(=O)NCCC3=CCCCC3)ccc21 | -18% |
